Test results from publication PMC8039535 (Molecular Therapy. Nucleic Acids, 2021).

Columns and labels:
hFGF21 protein = format: in vivo; details: prodrug incorporated into the MC3 LNP, s.c., 0.3 mg/kg mRNA, CD1 mice
Procedure, shortened: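 CD1 mice (n = 5) under light isoflurane received hFGF21 mRNA in MC3 LNPs (0.3 mg/kg mRNA) s.c. intrascapularly at 5 mL/kg. LNPs were with or without steroid ester prodrug at a prodrug steroid/mRNA weight ratio of 1:1. Saphenous blood was taken at 2, 5, 8 and 24 h. Plasma (3,000 × g, 10 min, 4°C) hFGF21 was measured by multiplex Luminex. AUC2–24 h was reported as a geometric mean.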

[1] = Steroid pharmacokinetics after i.v. or s.c. administration; format: in vivo, CD1 mice; details: CD1, mouse, plasma, iv
Procedure, shortened: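 CD1 mice (n = 4) received steroid i.v. or s.c. intrascapularly. Parent steroid was given in 0.6% ethanol in PBS; ester prodrugs were given within hFGF21 mRNA MC3 LNPs. Serial saphenous blood was drawn, with a terminal sample at 24 h. Parent steroid in plasma was quantified by UPLC–triple quadrupole MS.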

| clearance [1] [mL/min/kg] | half-life ([1]; Half-life in plasma, i.v. administration, CD1 mice) [min] | SMILES | Fold increase of hFGF21 AUC2–24 h versus MC3 LNP without steroid (hFGF21 protein) [fold] |
| --- | --- | --- | --- |
|  |  | CCCCCCCCCCCCCC(=O)OCC(=O)[C@@]12O[C@H](CCC)O[C@@H]1C[C@H]1[C@@H]3C[C@H](F)C4=CC(=O)CC[C@]4(C)[C@@]3(F)[C@@H](O)C[C@@]12C [Rofleponide-C14] | 3.8 |
| 121 | ~40 | CCCC1O[C@@H]2C[C@H]3[C@@H]4CCC5=CC(=O)C=C[C@]5(C)[C@H]4[C@@H](O)C[C@]3(C)[C@]2(C(=O)CO)O1 (stereo partly drawn) [Budesonide parent, budesonide] |  |
